Results from different studies.
Compare with care: the assays were run in different laboratories.
Target: Calcium/calmodulin-dependent protein kinase type 1B (PNCK, Homo sapiens, UniProt Q6P2M8)

SMILES | test | setting | remaining binding [%]
Nc1ncc2c(n1)-c1c([nH]c3ccc(C#CC4CC4)cc13)CCCC2 | binding, competition with immobilised ligand | 1 µM | 79
O=C(Nc1cnc(Oc2ccc(F)cc2)nc1)N1CCc2ncccc2[C@@H]1c1ccc(F)cc1 | cell-free assay, competition with immobilised ligand | 1 µM | 100
COc1cnc(Nc2cccc(S(N)(=O)=O)c2)nc1N1CCN(c2ccccc2)CC1 | binding, competition with immobilised ligand | 1 µM | 92
Cc1cnc(Nc2ccc(C(=O)N3CCC(N4CCCC4)CC3)cc2)nc1-c1cc2ccccc2s1 | binding, competition with immobilised ligand | 1 µM | 36
N[C@H]1CCN(c2nccc(-c3cnn4ncccc34)n2)C1 | binding | 1 µM | 84
O=C(NCCCN1CCOCC1)c1ccc(Nc2nccc(-c3cc4ccccc4s3)n2)cc1 | binding, competition with immobilised ligand | 1 µM | 61
CNCc1ccccc1-c1csc([C@H](C)Nc2nc(C)nc3cc(OC)c(OC)cc23)c1 | cell-free assay, competition with immobilised ligand | 1 µM | 100
Cc1cnn2ncc(-c3ccnc(N(C)C)n3)c2c1 | binding | 1 µM | 97
CCCOc1ccc([C@H]2[C@H](C(=O)O)[C@@H](c3ccc4c(c3)OCO4)CN2CC(=O)Nc2c(CC)cccc2CC)cc1 | cell-free assay, competition with immobilised ligand | 1 µM | 77
CN(C)c1nccc(-c2cnc3ncccn23)n1 | binding | 1 µM | 62
CC1=C(C#N)[C@@H](c2ccc3[nH]nc(C)c3c2)C(C#N)=C(c2ccc(Cl)cc2)N1 | cell-free assay, competition with immobilised ligand | 1 µM | 98.5
O=C(Nc1c[nH]nc1C(=O)NC1CCNCC1)c1cc(F)cc(F)c1 | binding, competition with immobilised ligand | 1 µM | 100
CN(C)c1nccc(-c2cnn3ncccc23)n1 | binding | 1 µM | 29
N#CC1(c2ccccn2)CCN(Cc2cc(C(=O)N3CCCC3)c(=O)n3ccccc23)CC1 | cell-free assay, competition with immobilised ligand | 1 µM | 90
C[C@@H]1CCN(c2nccc(-c3cnn4ncccc34)n2)C1 | binding | 1 µM | 89
c1cncc(-c2cccc(Nc3nccc(NC4CCCCC4)n3)c2)c1 | binding, competition with immobilised ligand | 10 µM | 53
CN(c1nccc(-c2cnn3ncccc23)n1)C1CC1 | binding | 1 µM | 98
O=C(c1ccc(Nc2ncc(Cl)c(-c3ccc(Cl)s3)n2)cc1)N1CCC(N2CCCC2)CC1 | binding, competition with immobilised ligand | 1 µM | 56
